Data as given in ChEMBL document CHEMBL3407343, “Functionalized tetrahydro-1H-pyrido[4,3-b]indoles: a novel chemotype with Sirtuin 2 inhibitory activity” (Eur J Med Chem, 2015).
≈ marks a conversion by molar mass, not a printed value. Calls of active or inactive are those of the source. No cut-off for these calls is given here.

How the values were obtained:
[1] = target: T1, NAD-dependent protein deacetylase sirtuin-1 (Homo sapiens) (UniProt Q96EB6); test: Inhibition of human recombinant SIRT1 assessed as deacetylation of N-acetyl lysine residue in p53 (317 to 320) at 10 uM after 30 mins by luciferase-mediated luminescence assay relative to control
T1 sequence (whole entry): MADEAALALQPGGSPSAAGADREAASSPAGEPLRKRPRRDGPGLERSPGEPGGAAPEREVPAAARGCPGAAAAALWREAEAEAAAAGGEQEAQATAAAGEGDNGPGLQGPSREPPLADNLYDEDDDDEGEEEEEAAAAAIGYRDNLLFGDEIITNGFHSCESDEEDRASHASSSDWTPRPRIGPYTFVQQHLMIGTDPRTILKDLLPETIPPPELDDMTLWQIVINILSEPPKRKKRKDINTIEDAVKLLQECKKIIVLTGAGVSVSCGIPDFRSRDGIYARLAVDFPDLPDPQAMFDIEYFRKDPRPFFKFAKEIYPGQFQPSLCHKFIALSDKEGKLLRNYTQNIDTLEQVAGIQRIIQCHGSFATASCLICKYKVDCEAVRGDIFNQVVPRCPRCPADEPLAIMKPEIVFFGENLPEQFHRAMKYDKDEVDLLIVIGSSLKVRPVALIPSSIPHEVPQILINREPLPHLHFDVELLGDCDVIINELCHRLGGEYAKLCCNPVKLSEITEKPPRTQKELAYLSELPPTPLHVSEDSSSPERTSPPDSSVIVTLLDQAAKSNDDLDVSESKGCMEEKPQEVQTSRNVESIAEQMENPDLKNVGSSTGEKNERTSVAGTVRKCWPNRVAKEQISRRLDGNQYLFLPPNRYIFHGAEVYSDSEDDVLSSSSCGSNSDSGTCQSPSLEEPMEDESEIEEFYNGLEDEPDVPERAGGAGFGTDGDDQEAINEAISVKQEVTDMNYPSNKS
In short: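 Recombinant human SIRT1 at 0.1 unit/well, with the enzyme amount chosen from the mid-linear range of a signal-to-noise titration, in Sirt-Glo buffer. Serially diluted inhibitor in DMSO covers a 10^3-fold range, with 2.5% DMSO final. The single-point screen is at a fixed 10 µM. Enzyme and inhibitor were agitated 30 min at 25 °C, then Sirt-Glo reagent added and shaken another 30 min at 25 °C before luminescence was read. Activity is % of the enzyme-only control after blank subtraction. IC50 comes from a sigmoidal fit of % activity against log concentration, run in triplicate across ≥2 independent experiments.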

[2] = target: T2, NAD-dependent protein deacetylase sirtuin-1 (Homo sapiens, UniProt Q96EB6); test: Inhibition of human recombinant SIRT1 assessed as deacetylation of N-acetyl lysine residue in p53 (317 to 320) after 30 mins by luciferase-mediated luminescence assay
T2 sequence (Q96EB6 whole entry): T1 sequence (whole entry)

Homo sapiens [3] = species on record: Homo sapiens; test: Inhibition of protease (unknown origin) using deacetylated peptide as substrate assessed as luminescence at 10 uM after 30 mins relative to control; parameters: scale not given: the % may be the effect or the level left
In short: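 Counter-screen without sirtuin: compound from DMSO stock diluted in Sirt-Glo buffer, then Sirt-Glo reagent added carrying non-acetylated control peptide. DMSO was 2.5% v/v. Mixed by shaking 30 min at 25 °C, then luminescence read. Result is % of control (peptide plus reagent in vehicle) after subtracting the vehicle-only blank.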

Homo sapiens [4] = species on record: Homo sapiens; test: Inhibition of protease (unknown origin) using deacetylated peptide as substrate assessed as luminescence at 100 uM after 30 mins relative to control; parameters: scale not given: the % may be the effect or the level left
Homo sapiens [5] = species on record: Homo sapiens; test: Inhibition of protease (unknown origin) using deacetylated peptide as substrate assessed as luminescence at 25 uM after 30 mins relative to control; parameters: scale not given: the % may be the effect or the level left
[6] = Solubility of the compound in phosphate buffer at pH 7.4 at 25 degC by turbimetric method; format: physicochemical
In short: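 Turbidimetric solubility. Compound from DMSO stock was added to phosphate buffer pH 7.4 at 1–50 µM final, with 1% v/v DMSO. Plate shaken 30 min at 25 °C and absorbance read at 620 nm. Solubility is assigned to the concentration range where absorbance rises two-fold or more, from 3 separate determinations.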

[7] = target: T3, NAD-dependent protein deacetylase sirtuin-2 (Homo sapiens) (UniProt Q8IXJ6); test: (§1) Non-competitive inhibition of human recombinant SIRT2 using Z-QPK(Me)2K(Ac) as substrate assessed as decrease in maximal enzyme activity preincubated for 60 mins followed by substrate addition measured after 30 mins by double-reciprocal plot analysis in presence of 5 mM NAD+
T3 sequence (whole entry): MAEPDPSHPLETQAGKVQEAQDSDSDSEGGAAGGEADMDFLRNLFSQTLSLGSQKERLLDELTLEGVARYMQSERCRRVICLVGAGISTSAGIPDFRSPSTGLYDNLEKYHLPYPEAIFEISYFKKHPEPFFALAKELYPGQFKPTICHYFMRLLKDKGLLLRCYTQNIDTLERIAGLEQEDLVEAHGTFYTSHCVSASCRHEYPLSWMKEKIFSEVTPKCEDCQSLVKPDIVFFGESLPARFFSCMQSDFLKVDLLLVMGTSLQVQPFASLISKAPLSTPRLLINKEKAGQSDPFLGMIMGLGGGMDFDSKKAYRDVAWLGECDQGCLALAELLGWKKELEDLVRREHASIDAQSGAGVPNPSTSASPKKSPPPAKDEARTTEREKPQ
In short: (§2)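 Recombinant human SIRT2 at 0.2 unit/well, preincubated 60 min at 25 °C (400 rpm) with inhibitor at four levels including zero, 2.5% DMSO. Detection reagent (acetylated Z-QPK(Me)2K(Ac)-aminoluciferin, NAD and developer) was premixed 60 min at 37 °C, added, and incubated 30 min at 25 °C before luminescence was read. For line 17, substrate was varied (4.12–333.3 µM) at fixed NAD. For line 16, NAD was varied (four levels) at 38.5 µM substrate. Double-reciprocal plots were made, and their slopes replotted against inhibitor concentration for apparent Ki.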

[8] = target: T4, NAD-dependent protein deacetylase sirtuin-2 (Homo sapiens, UniProt Q8IXJ6); test: as §1; details: read-out: Ki(app); in short: as §2
T4 sequence (Q8IXJ6 whole entry): T3 sequence (whole entry)

HepG2 = test: Growth inhibition of human HepG2 cells after 72 hrs by MTS assay; format: functional, cell-based; details: HepG2, 72 h
In short: (§3)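 Cells in DMEM with 10% heat-treated FBS and penicillin/streptomycin, subcultured at 85–90% confluence and used within 15 passages. Seeded 2500 cells/well and grown 24 h, then compound was added (0.5% v/v DMSO final) for 72 h at 37 °C, 5% CO2. MTS was added for 4 h in the dark and absorbance read at 490 nm. Viability is corrected for compound and vehicle blanks.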

MDA-MB-231 = test: Growth inhibition of human MDA-MB-231 cells after 72 hrs by MTS assay; format: functional, cell-based; details: MDA-MB-231, 72 h; in short: as §3
[9] = target: T3, NAD-dependent protein deacetylase sirtuin-2 (Homo sapiens); test: Inhibition of SIRT2 in human HepG2 cells assessed as increase in acetylated p53 at Lys382 and alpha-tubulin level at 2 to 4 uM after 6 hrs by Western blot analysis; format: cell-based
In short: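 Cells seeded at 50,000 cells/mL in high-glucose DMEM containing compound (0.5% v/v DMSO) and incubated at 37 °C, 5% CO2: HepG2 6 h, MDA-MB-231 24 h. Washed cells were lysed on ice ≥20 min in Tris/NaCl/EDTA/Triton buffer with protease and phosphatase inhibitors, then protein measured by Bradford. SDS-PAGE blots were probed overnight at 4 °C with primary antibodies and detected by HRP/ECL, with re-probing after stripping. Each blot was repeated ≥3 times.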

inhibition [1]: 48.5% | IC50 [2]: 16700 nM | Activity (Homo sapiens [3]): 96.5% | Activity (Homo sapiens [4]): 94.3% | Activity (Homo sapiens [5]): 94.9% | solubility kinetic [6]: 3.1 µM (≈ 1.36 µg/mL) | inhibition [7]: Dose-dependent effect | Ki [8]: 2280 nM | IC50 (HepG2): 2100 nM | IC50 (MDA-MB-231): 2100 nM | inhibition [9]: Active
Structure (SMILES): CCCCCCCCn1c2c(c3cc(-c4ccc(S(C)(=O)=O)cc4)ccc31)CNCC2
